By IC50 is commonly meant the concentration needed to halve the response being measured.

These results are taken from ChEMBL document CHEMBL5252537, “Usnic Acid Benzylidene Analogues as Potent Mechanistic Target of Rapamycin Inhibitors for the Control of Breast Malignancies” (J Nat Prod, 2017).

In test [1] the target is Serine/threonine-protein kinase mTOR (Homo sapiens) (UniProt P42345). Briefly: Inhibition of mTOR in human MDA-MB-231 cells assessed as reduction in p-S6K level at 15 to 25 uM by Western blot analysis. Format: cell-based. Particulars: dose 15-25 µM. A digest of the protocol:
(§1)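 Cells seeded at 5 × 10^5 per 100 mm dish and allowed to attach overnight. Treated with compound or DMSO for 72 h (HGF 100 ng/mL added for MDA-MB-231). Lysed in RIPA buffer with protease inhibitors. 30 μg protein run on SDS-PAGE, transferred to PVDF, blocked in 5% BSA/TBST. Primary antibodies overnight at 4 °C, HRP secondary antibodies, chemiluminescent detection.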

Test [2] relates to MCF7. Nature of the test: Induction of autophagy in human MCF7 cells assessed as increase in beclin-1 level by Western blotting analysis. Format: functional, cell-based. As to conditions: dose 15-25 µM. A digest of the protocol: as §1
In general terms: In western blotting, separated proteins are transferred to a membrane and probed.

Test [3] addresses Serine/threonine-protein kinase mTOR (Homo sapiens) (UniProt P42345). Briefly: Inhibition of mTOR in human MDA-MB-231 cells assessed as reduction in phosphorylated 4E-BP1 level at 15 to 25 uM by Western blot analysis. Format: cell-based. As to conditions: dose 15-25 µM. A digest of the protocol:
as §1

The target is the same in test [4]. Briefly: Inhibition of mTOR in human […] cells assessed as reduction in p-S6K level at 15 to 25 uM by Western blot analysis. Format: cell-based. As to conditions: MCF7, dose 15-25 µM. A digest of the protocol:
as §1

For a further test, the system named is BT-474. Briefly: Antiproliferative activity against human BT-474 cells incubated for 72 hrs by MTT assay. As to conditions: BT-474, 72 h. Format: functional, cell-based. A digest of the protocol: (§2)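 Cells seeded at 5 × 10^3/well and allowed to attach overnight, then washed with PBS. Compound diluted from 10 mM DMSO stock into medium (100 ng/mL HGF added for c-Met-expressing cells), in triplicate, 72 h at 37 °C. MTT added for 4 h, formazan dissolved in DMSO, absorbance read at 570 nm. Cell numbers taken from a standard curve; IC50 calculated.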
(In general: Formazan colour is commonly taken as a measure of viable cells.)

The test system of a further test is SK-BR-3. Nature of the test: Antiproliferative activity against human SK-BR-3 cells incubated for 72 hrs by MTT assay. As to conditions: SK-BR-3, 72 h. Format: functional, cell-based. The procedure, abridged:
as §2

Another test deals with T47D. Nature of the test: Antiproliferative activity against human T47D cells incubated for 72 hrs by MTT assay. Format: functional, cell-based. The procedure, abridged: as §2
Test [5] concerns MDA-MB-231. Nature of the test: Induction of autophagy in human MDA-MB-231 cells assessed as increase in beclin-1 level by Western blotting analysis. Format: functional, cell-based. Particulars: dose 15-25 µM. The procedure, abridged:
as §1

Test [6] addresses T1, mTORC2 (Homo sapiens) (UniProt P42345+Q6R327+Q9BVC4+Q9BPZ7). Briefly: Inhibition of mTORC2 in human MCF7 cells assessed as reduction in Akt phosphorylation at Ser473 residue at 15 to 25 uM by Western blot analysis. Format: cell-based. Particulars: dose 15-25 µM. The procedure, abridged:
as §1

Test [7] deals with MDA-MB-231. Briefly: Induction of autophagy in human MDA-MB-231 cells assessed as increase in LC3 level by Western blotting analysis. Format: functional, cell-based. As to conditions: dose 15-25 µM. A digest of the protocol:
as §1

The test system of test [8] is MDA-MB-231. Briefly: Antimigratory activity in human MDA-MB-231 cells assessed as inhibition of cell migration after 23 hrs by scratch wound healing assay. Format: functional, cell-based. The procedure, abridged: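 Cells seeded at 1 × 10^5/well and grown to a confluent monolayer, then scratched with a 200 μL pipet tip. Held 5 h in serum-free medium, then given medium with HGF (100 ng/mL) plus compound or DMSO. Norstictic acid (15 μM) was the positive control. Wound width photographed at 0 h and followed up to 24 h; cells MeOH-fixed. Percent migration from wound thickness versus DMSO wells; IC50 calculated.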

In the next test the test system is MDA-MB-468. Nature of the test: Antiproliferative activity against human MDA-MB-468 cells incubated for 72 hrs by MTT assay. Format: functional, cell-based. As to conditions: MDA-MB-468, 72 h. The procedure, abridged: as §2
The target in test [9] is T1, mTORC2 (Homo sapiens). Briefly: Inhibition of mTORC2 in human MDA-MB-231 cells assessed as reduction in Akt phosphorylation at Ser473 residue at 15 to 25 uM by Western blot analysis. As to conditions: dose 15-25 µM. Format: cell-based. The procedure, abridged:
as §1

Test [10] concerns MDA-MB-231. Nature of the test: Antiproliferative activity against human MDA-MB-231 cells incubated for 72 hrs by MTT assay. Format: functional, cell-based. Particulars: MDA-MB-231, 72 h. A digest of the protocol: as §2
Test [11] addresses Serine/threonine-protein kinase mTOR (Homo sapiens) (UniProt P42345). Briefly: Inhibition of mTOR in human […] cells assessed as reduction in phosphorylated 4E-BP1 level at 15 to 25 uM by Western blot analysis. Format: cell-based. Particulars: MCF7, dose 15-25 µM. A digest of the protocol: as §1
In test [12] the test system is MCF7. Nature of the test: Induction of autophagy in human MCF7 cells assessed as increase in LC3 level by Western blotting analysis. Format: functional, cell-based. As to conditions: dose 15-25 µM. The procedure, abridged: as §1
In test [13] the test system is MCF7. Briefly: Antiproliferative activity against human MCF7 cells incubated for 72 hrs by MTT assay. Format: functional, cell-based. As to conditions: MCF7, 72 h. A digest of the protocol: as §2
In test [14] the test system is MDA-MB-231. Nature of the test: Anti-invasive activity in human MDA-MB-231 cells after 24 hrs […]. As to conditions: MDA-MB-231, 24 h. Format: functional, cell-based.

Activity calls are given as the source filed them. The rule behind the calls is not given here.

Consider `CC(=O)C1=C(O)C=C2Oc3c(C(C)=O)c(O)c(C)c(O)c3[C@]2(C)C1=O` [(-)-USNIC ACID], for which the inhibition entry (in test [1]; in test [3]; in test [4]; at mTORC2 (Homo sapiens) [6]; on mTORC2 (Homo sapiens) [9]; in test [11]) was “Active” throughout. For the same molecule, the Activity entry in the test on MCF7 [2], in the test with MDA-MB-231 [5], in the test with MDA-MB-231 [7], in the test with MDA-MB-231 [8] and in the test on MCF7 [12] was “Dose-Dependent Effect” in each case. Moreover, the 50% inhibitory concentration (IC50) with BT-474 came out at 15.1 µM; in the test with SK-BR-3, 14.4 µM; in the test with T47D, 15.9 µM; in the test with MDA-MB-231 [8] (MDA-MB-231, 23 h), 13.7 µM; with MDA-MB-468 it was 13.7 µM; with MDA-MB-231 [10] it was 13.1 µM. Besides, the values for the IC50 in the test with MCF7 [13] and in the test on MDA-MB-231 [14] were 11.2 µM and 14.2 µM, respectively.
